Screens deposited in PubChem by several laboratories.
Sampled rows, rich in hits. Any-hit rate of the full collection: about 3.7%.
GPR7 antagonist: GPR7 receptor antagonists, primary screen, cell-based, fluorescence, single concentration; Neuropeptides B/W receptor type 1 (Homo sapiens), P48145; GPR7-expressing cells, fluorescence antagonist assay; inhibition, % at 4.4 µM; 290,000 compounds, 1.1% hits; in the data active = inhibition above about 16%, passing the limit was not always enough;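 note: cells stimulated with the agonist NPW; 0% = agonist with vehicle and 100% = vehicle without agonist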
Target sequence (P48145 whole entry, looked up): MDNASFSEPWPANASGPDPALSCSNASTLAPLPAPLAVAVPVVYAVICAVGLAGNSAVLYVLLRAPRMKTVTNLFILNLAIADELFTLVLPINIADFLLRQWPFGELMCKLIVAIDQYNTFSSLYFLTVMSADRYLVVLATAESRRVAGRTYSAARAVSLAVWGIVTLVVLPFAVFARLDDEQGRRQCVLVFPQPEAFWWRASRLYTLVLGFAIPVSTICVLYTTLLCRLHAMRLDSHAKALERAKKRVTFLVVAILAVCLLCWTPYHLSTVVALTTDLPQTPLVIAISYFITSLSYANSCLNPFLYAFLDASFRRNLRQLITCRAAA
PGE2 EP2 inh: human EP2 receptor antagonists, primary screen, TR-FRET cAMP, C6 glioma cells | Prostaglandin E2 receptor EP2 subtype (Homo sapiens), P43116 | C6 glioma cells expressing human EP2; cells stimulated with saturating PGE2 | inhibition, % at 25 µM | 260,000 compounds, 0.52% hits;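 active = percent inhibition above 40 after rounding to a whole number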;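 note: rat C6 glioma host cells with rolipram phosphodiesterase inhibitor present; the protocol text gives 20 µM as final concentration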
Target sequence (P43116 whole entry, looked up): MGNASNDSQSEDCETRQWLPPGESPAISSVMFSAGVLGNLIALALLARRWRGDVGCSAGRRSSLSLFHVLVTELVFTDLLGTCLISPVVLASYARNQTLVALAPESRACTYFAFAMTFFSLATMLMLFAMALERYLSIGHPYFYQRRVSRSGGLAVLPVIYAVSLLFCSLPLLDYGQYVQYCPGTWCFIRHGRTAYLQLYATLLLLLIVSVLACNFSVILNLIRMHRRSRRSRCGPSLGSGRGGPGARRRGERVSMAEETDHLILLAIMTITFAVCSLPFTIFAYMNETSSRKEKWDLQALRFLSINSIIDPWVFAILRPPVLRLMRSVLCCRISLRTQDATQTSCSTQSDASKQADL
EP2 modulator: EP2 receptor modulators, cAMP readout, primary screen, cell-based, HTRF cAMP, PGE2 stimulation | Prostaglandin E2 receptor EP2 subtype (Homo sapiens), P43116 | EP2-expressing cells, cAMP HTRF FRET, PGE2 co-stimulation | induction, % at 25 µM | 260,000 compounds, 0.83% hits | AID 940, 2007;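 active = compounds whose cAMP rise, as percent of the full-agonist control response, exceeds 60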;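 note: rat C6 glioma line stably carrying human EP2 under a CMV promoter; the protocol text gives 20 µM as final concentration; 100% = response of wells given 1 µM PGE2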
OX1R antag-1: antagonists of human orexin 1 receptor (OX1R); Orexin/Hypocretin receptor type 1 (Homo sapiens), O43613; OX1R-expressing cells, FRET antagonist read-out; inhibition, % at 6.6 µM; 330,000 compounds, 1.8% hits; AID 485270, 2010; in the data active = inhibition mostly above about 38%, no sharp cut-off; inactive = mostly below about 40%;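 note: 0% = agonist challenge alone and 100% = reference antagonist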
CHO parental Ca: ATP-evoked calcium signal inhibitors, parental CHO, primary screen, counter-screen for OX1R antagonist project, cell-based, fluorescence, Fluo-8 calcium dye; parental CHO-K1, ATP-induced calcium, Fluo-8 fluorescence; inhibition, % at 5.6 µM; 330,000 compounds, 0.63% hits;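 active = inhibition above that plate's mean sample inhibition plus 3 SD, cut at about 26% in these data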;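 note: 0% = ATP-challenged DMSO wells and 100% = DMSO wells without ATP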
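Material: Parental CHO cells | Reagent: ATP | Compound dosing: Single nominal dose of 5.6 µM per compound | Detection: Intracellular calcium via Fluo-8 no-wash fluorescent dye | Read-out: % inhibition of ATP-induced calcium mobilization | Benchmarks: Low control ATP plus DMSO, high control DMSO only | Replicates: Singlicate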
OX1R antag-2: OX1R (HCRTR1) antagonists, primary screen, fluorescence, CHO/OX1R cells, Fluo-8 calcium, orexin A. Orexin/Hypocretin receptor type 1 (Homo sapiens), O43613. Fluo-8 calcium fluorescence. inhibition, % at 5 µM. 330,000 compounds, 0.43% hits. AID 434989, 2010;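 active = inhibition above its plate's threshold, mean inhibition of all tested compounds on the plate plus 3 SD, cut at about 37% in these data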;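 note: 0% = orexin A challenge wells and 100% = SB-334867-A antagonist wells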
* marks the source's active call; other numbers are inactive results; . = no result shown; ! = a repeat was not active.

SMILES	GPR7 antagonist	PGE2 EP2 inh	EP2 modulator	OX1R antag-1	CHO parental Ca	OX1R antag-2
Cc1ccc(N2C(=O)C3C4C=CC(CNC(=S)Nc5ccc(F)cc5)(O4)C3C2=O)cc1 (stereo unspecified)	-4.0	5.5	-9.7	15.7	-7.7	-23.4
Cc1c(CCC(=O)N2CCC[C@H]2C(=O)O)c(=O)oc2c(C)c3oc4c(c3cc12)CCCC4	-6.0	.	.	13.9	-17.9	-19.9
COC(=O)[C@@H](N)CS	9.9	19.5	15.1	13.6	-0.1	14.8
Cc1nc2ccc(N=NC3=C(O)CC(C)(C)CC3=O)cc2s1	10.1	3.7	-12.7	61.6*	-7.5	11.1
CC(NC(=O)c1ccc(N(C)C)c([N+](=O)[O-])c1)c1ccc(-n2ccnc2)cc1 (stereo unspecified)	-3.7	.	.	28.9	-18.4	-15.6
O=C(Nc1ccccc1)Nc1ccc(-n2ccc(C(F)(F)F)n2)cc1	-15.8	22.9	-25.8	23.9	41.2*	37.0
Cc1ccc([N+](=O)[O-])cc1S(=O)(=O)Nc1cccc(S(=O)(=O)Nc2ccccc2C(=O)O)c1	.	.	.	-4.2	-2.6	13.4
N#CC1(Nc2ccc(-c3ccc(NC4(C#N)CCCC4)cc3)cc2)CCCC1	.	54.6*	-18.6	.	.	.
CCN(C(=O)COc1cc(=O)n(CC)c2ccccc12)c1cc(Cl)ccc1OC	20.4*	6.1	-0.7	25.2	-11.4	-33.7
CCN1CCN(c2nc(-c3ccncc3)nc3ccccc23)CC1	-8.0	.	18.6	21.5	-1.6	-4.3
CCCCSc1nc(C)cc(C)c1S(=O)(=O)c1ccccc1C	-1.5	11.8	56.3	5.1	39.0*	22.6
COc1ccc2ccccc2c1/C=N/NC(=O)c1nnn(-c2nonc2N)c1C(C)C	5.6	.	.	60.4*	11.5	27.5
O=C1C(Cl)=C(Nc2ccc(O)cc2)C(=O)c2ccccc21	38.3*	26.4	-38.7	156.2*	44.9*	43.9*
Cc1ccnc(NC(=O)c2cc3ccccc3o2)c1	.	.	.	52.7*	-19.2	-28.6
CCOC(=O)c1ccc(NC(=O)C2CC(O)CN2S(=O)(=O)c2ccc(C)cc2)cc1 (stereo unspecified)	.	.	.	4.3	-4.8	-13.4
C/C=C/Cn1c(SCc2ccc(Cl)cc2)nc2c1c(=O)[nH]c(=O)n2C	-12.6	7.5	63.4*	38.4	-17.5	-11.2
Cc1ccc(-n2nc(C(=O)NN)c(C)c(C#N)c2=O)cc1Cl	5.9	.	.	33.8	-17.2	-25.1
Cc1nc2ccc(C(=O)Nc3ccccc3)cc2s1	.	10.7	-56.8	.	.	.
COc1ccc(-c2ccc(/C=C3/C(=N)N4C=CSC4=NC3=O)o2)c([N+](=O)[O-])c1	-17.1	11.0	-78.9	64.3*	-3.4	12.6
NS(=O)(=O)c1ccc(NC2=CC(=O)C(=O)c3ccccc32)cc1	-12.3	.	.	60.4*	3.5	7.6
Clc1nc(-c2ccccc2)ncc1Oc1ccccc1	.	.	.	7.1	-8.0	-2.4
O=c1oc2c3c4c(cc2s1)CCCN4CCC3	-19.1	3.5	73.4*	24.0	-5.6	-6.5
O=C(CN1CCN(c2ccccn2)CC1)Nc1cccc(Cl)c1Cl	-3.9	.	.	6.8	-21.1	-34.4
Cc1ccc(CNC(=O)c2ccc(NC(=O)CCS(=O)(=O)c3cccs3)cc2)cc1	3.3	9.1	1.7	17.5	98.5*	-22.2
COc1ccc(S(N)(=O)=O)cc1C(=O)OCC(=O)Nc1sccc1C#N	.	.	.	10.3	-4.9	29.2
SMILES	GPR7 antagonist	PGE2 EP2 inh	EP2 modulator	OX1R antag-1	CHO parental Ca	OX1R antag-2
O=C(NCc1ccco1)C1CCN(C(=O)c2ccc([N+](=O)[O-])cc2)CC1	-14.8	.	.	53.5*	2.2	3.6
CCOC(=O)/C(=C\c1ccc([N+](=O)[O-])o1)NC(=O)c1ccccc1	-12.2	5.1	-29.0	43.0*	-17.1	-27.2
CSc1nc(N(C)CCO)c2sc3nc(-c4ccco4)c4c(c3c2n1)CCC4	-9.0	17.4	10.7	14.5	-4.5	-13.8
O=C(C[C@@H]1C=Cc2ccccc2N1C(=O)c1ccccc1)c1ccccc1	.	58.8*	38.4	.	.	.
Cc1ccc2[nH]c(=O)c(CN(Cc3ccccc3Cl)Cc3nnnn3C3CCCC3)cc2c1	.	5.2	73.9*	.	.	.
O=C(CNC(=O)c1ccco1)N=Nc1c(O)[nH]c2ccc([N+](=O)[O-])cc12	-10.4	.	.	62.7*	2.5	-2.6
Cc1cccc2cc(CN(CCCO)C(c3nnnn3C(C)(C)C)C(C)C)c(=O)[nH]c12 (stereo unspecified)	.	14.8	-12.8	.	.	.
CC(/C=C/c1cccc([N+](=O)[O-])c1)=N/NC(=O)c1cccnc1	12.0	2.9	-35.6	44.1	-14.9	-15.0
O=C(NCc1ccco1)c1ccc([N+](=O)[O-])o1	-6.7	8.0	-6.4	71.4*	18.3	-7.7
O=C(COc1ccc(C(=S)N2CCOCC2)cc1)Nc1ccccc1C(F)(F)F	-6.4	2.9	-5.2	6.1	-6.1	-6.3
O=C(NCCc1c[nH]c2ccccc12)C(=O)c1c[nH]c2ccccc12	-6.0	.	.	11.7	-18.0	-4.4
COc1ccc(-c2nnc(CSc3nc4ccccc4c(=O)n3C)o2)cc1OC	1.5	15.6	-48.3	4.6	-6.7	-30.7
CCN(CC)S(=O)(=O)c1cccc(NC(=O)Nc2cccc(C(F)(F)F)c2)c1	5.2	4.3	-8.3	39.1*	58.7*	20.1
C=CCOC(=O)c1[nH]c2c(c1C)C(=O)CC(c1cc(OC)c(OC)c(OC)c1)C2 (stereo unspecified)	14.5	6.1	-13.9	24.4	33.0*	15.2
COc1ccc2c(c1)c(/C=N/Nc1nc3ccccc3[nH]1)c(C)n2C	-10.6	48.7*	-34.1	18.0	2.3	-27.9
O=C(Nc1cc(Cl)cc(Cl)c1)Nc1cnccn1	0.4	.	.	39.1	35.9*	30.4
C=C(C)Cn1c(SCc2ccc(Cl)cc2)nc2c1c(=O)n(C)c(=O)n2C	.	5.5	80.1*	.	.	.
O=C(OCC(=O)N1CCN(S(=O)(=O)c2ccc(Cl)cc2)CC1)c1ccc([N+](=O)[O-])o1	19.8*	3.5	-67.1	21.0	-8.0	-11.9
COc1ccc(CN2CCN(C(C)C(=O)N(C)Cc3cccc(F)c3)CC2)cc1OC (stereo unspecified)	-6.0	.	.	-3.4	-17.7	-27.8
O=C(O)CC(Cc1ccccc1)c1ccc2c(c1)OCO2 (stereo unspecified)	6.2	.	14.0	12.1	3.2	-4.5
CCC(C)[C@H]1CN=C(N)N1CC1CCCCC1 (stereo partly specified)	.	18.5	.	-1.1	-12.4	10.8
O=C1CCCc2nc(N3CCCCC3)sc21	-13.8	11.3	20.9	1.6	-20.9	0.9
